Test results published in paper PMC4084610 (Advances in pharmacology (San Diego, Calif.), 2014).
Entries after “also recorded” stand apart in the source; their conditions may differ. Like-named read-outs stand apart in the source and are kept apart here.

Assays:
Water solubility = type: physicochemical
[1] = system: METH-evoked DA release from striatal slices; conditions: ref Horton, Siripurapu, Norrholm, et al., 2011; cited from earlier work
VMAT2 [2] = biological target: T1, VMAT2 (Rattus norvegicus, UniProt Q01827); type: binding; conditions: whole rat brain vesicles, mean±SEM; for Ki: read-out: [3H]DTBZ binding Ki, 5 nM [3H]DTBZ
T1 sequence (Q01827 whole entry): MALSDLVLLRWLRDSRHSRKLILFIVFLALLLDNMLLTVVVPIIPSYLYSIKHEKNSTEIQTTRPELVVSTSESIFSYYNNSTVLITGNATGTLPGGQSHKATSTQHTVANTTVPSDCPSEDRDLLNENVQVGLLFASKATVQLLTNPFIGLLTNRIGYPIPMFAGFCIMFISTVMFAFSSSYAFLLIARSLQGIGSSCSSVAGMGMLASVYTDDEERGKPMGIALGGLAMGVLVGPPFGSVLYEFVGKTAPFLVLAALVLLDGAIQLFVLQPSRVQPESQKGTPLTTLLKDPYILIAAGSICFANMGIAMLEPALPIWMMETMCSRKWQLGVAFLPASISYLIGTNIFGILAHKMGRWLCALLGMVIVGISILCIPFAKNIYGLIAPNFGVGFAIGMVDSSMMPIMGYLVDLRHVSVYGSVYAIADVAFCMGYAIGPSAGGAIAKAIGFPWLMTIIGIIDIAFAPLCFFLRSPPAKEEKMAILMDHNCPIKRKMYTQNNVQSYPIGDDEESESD

VMAT2 [3] = biological target: T1, VMAT2; type: biochemical
VMAT2 [4] = biological target: T1, VMAT2; assay: Kinetic analysis of inhibition of [3H]DA uptake at VMAT2; type: biochemical; conditions: for Vmax of [3H]DA uptake at VMAT2: analog at its Ki concentration, control 29.9±4.30; for Mechanism of VMAT2 inhibition: kinetic analysis of [3H]DA uptake
Method in brief: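 Rat synaptic vesicle suspension was added to assay buffer containing inhibitor or buffer (control), plus [3H]DA across 0.001–5.0 μM. Incubation ran 8 min and was stopped by filtration, then filter-retained radioactivity was counted. Nonspecific uptake was defined with Ro4-1284 (10 μM).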

DAT [5] = biological target: T2, DAT (Rattus norvegicus, UniProt P23977); assay: Inhibition of [3H]DA uptake at DAT in synaptosomal preparations; type: biochemical; conditions: read-out: DAT Ki value ([3H]DA uptake); synaptosomes
T2 sequence (P23977 whole entry): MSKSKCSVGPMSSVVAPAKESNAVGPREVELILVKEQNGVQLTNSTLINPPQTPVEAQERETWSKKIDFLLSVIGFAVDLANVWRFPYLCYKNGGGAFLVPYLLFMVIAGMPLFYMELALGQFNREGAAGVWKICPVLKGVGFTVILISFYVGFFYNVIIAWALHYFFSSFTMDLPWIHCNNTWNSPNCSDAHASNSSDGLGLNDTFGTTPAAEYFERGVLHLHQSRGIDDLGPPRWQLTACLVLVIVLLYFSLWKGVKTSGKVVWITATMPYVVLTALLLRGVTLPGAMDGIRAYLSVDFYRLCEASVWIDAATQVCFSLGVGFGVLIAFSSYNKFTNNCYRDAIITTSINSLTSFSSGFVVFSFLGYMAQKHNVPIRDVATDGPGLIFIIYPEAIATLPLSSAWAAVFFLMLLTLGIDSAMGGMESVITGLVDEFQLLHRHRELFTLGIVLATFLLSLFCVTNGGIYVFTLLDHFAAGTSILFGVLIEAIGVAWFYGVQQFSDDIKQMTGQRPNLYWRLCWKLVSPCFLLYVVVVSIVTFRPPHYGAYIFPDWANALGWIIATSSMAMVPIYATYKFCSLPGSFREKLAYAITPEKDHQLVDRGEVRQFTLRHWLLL
Method in brief: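 Synaptosomes are preincubated with test compound (1 nM–100 μM) for 5 min at 34 °C, then placed on ice. [3H]DA is added from a 0.1 μM solution, followed by a further 10 min at 34 °C. Nonspecific uptake is defined with 10 μM nomifensine.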

[6] = system: METH-evoked DA release from striatal slices; assay: Inhibition of METH-evoked DA release from superfused striatal slices; type: cell-based, rat; conditions: for Imax for inhibition of METH-evoked DA release / IC50: METH 5 μM, total DA overflow, striatal slices; for Effect of analog alone on fractional DA release: analog alone in superfusion buffer, 0.3–30 μM; for IC50: read-out: IC50 for inhibition of METH-evoked DA release
Method in brief: (§1)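 Rat coronal striatal slices are preincubated 60 min at 34 °C in Krebs buffer, then superfused at 1 ml/min for 60 min. Two 5-min basal samples are collected into 0.1 M perchloric acid. Test compound (one concentration per slice, 0.3–30 μM) runs 30 min, then with 5 μM METH for 15 min, then alone for 20 min. Buffer-control and METH-control slices are included. Superfusate is ascorbate-oxidase treated and analysed by HPLC-electrochemical detection.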

[7] = system: fractional DOPAC release from rat striatal slice preparations; assay: Fractional DOPAC release from superfused striatal slices; type: cell-based; conditions: 30 min superfusion before METH, 0.3–30 μM
Method in brief: as §1

rats = conditions: cited from earlier work
METH addicts = conditions: ref NCT00439504; cited from earlier work
DAT [8] = biological target: T2, DAT; conditions: ref Miller et al., 2004; cited from earlier work
SERT = conditions: ref Miller et al., 2004; cited from earlier work
[9] = rat striatal vesicles, mean±SEM
[10] = read-out: VMAT2 [3H]DA uptake Ki, rat striatal vesicles, 0.1 μM [3H]DA, mean±SEM

SMILES: CN1C/C(=C\c2ccc(Cl)cc2Cl)C/C(=C/c2ccc(Cl)cc2Cl)C1 [UKMH-106, (3Z,5Z)-3,5-bis(2,4-dichlorobenzylidene)-1-methylpiperidine]
- Water solubility (in words) (Water solubility): improved water solubility
- Inhibition of METH-evoked DA release (in words) [1]: inhibited

SMILES: c1ccc(C[C@H]2CC[C@@H](Cc3ccccc3)N2)cc1 [AV-2-192, cis-2,5-di(2-benzyl)-pyrrolidine]
- Ki (VMAT2 [2]): 1.64 ± 0.12 µM
- [3H]DTBZ binding Imax (VMAT2 [2]): 100%
- VMAT2 [3H]DA uptake Imax (VMAT2 [3]; [9]): 100%
- Ki (VMAT2 [3]; read-out: Ki at the DA uptake site on VMAT2): < 0.01 µM
- Ki (VMAT2 [3]; [10]): 0.0093 ± 0.00075 µM
- Vmax of [3H]DA uptake at VMAT2 (VMAT2 [4]): 29.6 ± 7.28 pmol/min/mg
- Mechanism of VMAT2 inhibition (VMAT2 [4]): competitively inhibit; also recorded: Competitive
- Ki (DAT [5]): 2.63 µM
- Imax for inhibition of METH-evoked DA release [6]: 55%
- Effect of analog alone on fractional DA release [6]: did not alter fractional DA release
- IC50 [6]: 5.2 µM
- Lowest concentration to increase extracellular DOPAC [7]: 3 µM

SMILES: CN1[C@@H](Cc2ccccc2)CC[C@H]1Cc1ccccc1 [AV-2-197, 1-methyl-cis-2,5-di(2-benzyl)-pyrrolidine]
- Ki (VMAT2 [2]): 2.46 ± 0.42 µM
- [3H]DTBZ binding Imax (VMAT2 [2]): 96±1%
- Increased affinity for the DA uptake site on VMAT2 compared with AV-1-229A (VMAT2 [3]): 14 orders-of-magnitude
- VMAT2 [3H]DA uptake Imax (VMAT2 [3]; [9]): 100%
- Ki (VMAT2 [3]; [10]): 0.019 ± 0.00091 µM
- Vmax of [3H]DA uptake at VMAT2 (VMAT2 [4]): 22.0 ± 4.36 pmol/min/mg
- Mechanism of VMAT2 inhibition (VMAT2 [4]): competitively inhibit; also recorded: Competitive
- Ki (DAT [5]): 5.4 µM
- Imax for inhibition of METH-evoked DA release [6]: 63%
- Effect of analog alone on fractional DA release [6]: did not alter fractional DA release
- IC50 [6]: 4.2 µM
- Lowest concentration to increase extracellular DOPAC [7]: 10 µM

SMILES: COc1ccc(CC[C@H]2CCC[C@@H](CCc3ccc(OC)cc3)N2C[C@@H](O)CO)cc1 (relative stereo) [GZ-793A, (R)-3-[2,6-cis-di(4-methoxyphenethyl)piperidin-1-yl]propane-1,2-diol]
- Effect on cue- and METH-induced reinstatement of METH-seeking (rats; rats, 15 mg/kg, ref Alvers et al., 2012): decrease reinstatement

SMILES: Cl.c1ccc(CC[C@@H]2CC[C@H](CCc3ccccc3)N2)cc1 [AV-1-228, cis-2,5-di-(2-phenethyl)-pyrrolidine hydrochloride]
- Ki (VMAT2 [2]): 2.66 ± 0.37 µM
- [3H]DTBZ binding Imax (VMAT2 [2]): 100%
- VMAT2 [3H]DA uptake Imax (VMAT2 [3]; [9]): 100%
- Ki (VMAT2 [3]; [10]): 0.028 ± 0.001 µM

SMILES: CN1[C@@H](CC(=O)c2ccccc2)CCC[C@H]1C[C@H](O)c1ccccc1 [Lobeline, reference compound]
- Effect on locomotor activity in response to METH (rats; adult male rats, 3 mg/kg 10 min prior to METH 1 mg/kg, 10 consecutive days, ref Miller, Green, et al. (2000)): significantly reduced locomotor activity
- Safety in phase 1b clinical trials (METH addicts): safe

SMILES: CN1[C@@H](CCc2ccccc2)CCC[C@H]1CCc1ccccc1 [Lobelane, N-methyl-2,6-bis(cis-phenylethyl)piperidine, reference compound]
- Water solubility (in words) (Water solubility): decreased water solubility

SMILES: CN1C(/C=C\c2ccccc2)CCCC1/C=C\c1ccccc1 (stereo not drawn) [MTD, N-methyl-2,6-bis(cis-phenylethenyl) piperidine]
- Water solubility (in words) (Water solubility): limited solubility
- Fold higher affinity for DAT compared with lobeline (DAT [8]): 100 fold
- Fold lower affinity for SERT compared with lobeline (SERT): 6.5 fold
